Experimental data gathered from unrelated publications.
Protocols differ between the studies behind these lines.
Target: RAC-gamma serine/threonine-protein kinase (AKT3, Homo sapiens, UniProt Q9Y243)

Structure (SMILES) | test | setting | quantity | result
CC(C)(C)c1nc(-c2cccc(NS(=O)(=O)c3c(F)cccc3F)c2F)c(-c2ccnc(N)n2)s1 | enzyme activity, inhibitor, radiometric | 1 µM | remaining activity | 80%
O=C(Nc1ccc(Oc2ccc(F)cc2)cc1)N1CCc2ncccc2[C@H]1c1ccc(F)cc1 | cell-free assay, competition with immobilised ligand | 1 µM | remaining binding | 95%
Cn1c2c(Cl)c(Cl)ccc2c2cn[nH]c(=O)c21 | thermal stability, DSF | 10 µM | ΔTm | 0.1 °C
Cc1ccc(Nc2nccc(N(C)c3ccc4c(C)n(C)nc4c3)n2)cc1S(N)(=O)=O | enzyme activity, inhibitor | 0.5 µM | remaining activity | 93.3%
CC(=O)N1CCC(c2ccc(C(=O)NC3=NCCN3)cc2C(F)(F)F)CC1 | cell-free assay, competition with immobilised ligand | 1 µM | remaining binding | 100%
CC/C(=N\NC(=O)NCc1cccc(O)c1)c1ccc(O)c(C)c1O | enzyme activity, inhibitor | 0.1 µM | inhibition | 22.8%
CO[C@@H](C)c1c(Nc2ccc([C@@H](N(C)C(=O)C3CCS(=O)(=O)CC3)C(F)(F)F)cc2)cnc2cc(Cl)nn12 | cell-free assay, competition with immobilised ligand | 1 µM | remaining binding | 65%
CN1CC(Oc2cnc(C#N)cc2-c2ccn3nc(NC(=O)C4CC4)cc3c2)C1 | enzyme activity, inhibitor | 1 µM | inhibition | 7%
Cn1cc(Cl)c2c(Oc3c(F)cc(Nc4cc(Cl)nc(N)n4)cc3F)ccnc21 | cell-free assay, competition with immobilised ligand | 0.1 µM | remaining binding | 98%
Nc1ncnc2occ(-c3ccc(NC(=O)Nc4cc(C(F)(F)F)ccc4F)cc3)c12 | cell-free assay, inhibitor | 20 µM | remaining signal | 85%
O=C1Nc2ccc(Cl)cc2C1=Cc1cc(Cl)c(O)c(Cl)c1 | cell-free assay | 0.5 µM | remaining signal | 96.9%
Cc1sc(C(=O)NC2COC2)cc1-n1cc(NC(=O)Nc2c(F)cccc2Cl)cn1 | enzyme activity, inhibitor | 10 µM | remaining activity | 94.8%
Cn1c2c(c3ccc(Cl)c(Cl)c31)C(C#N)C(C)(C)NC2=O (stereo not drawn) | thermal stability, DSF | 10 µM | ΔTm | -0.2 °C
COc1cc(F)ccc1-c1ncnc(Nc2cccc(C[S@](C)(=N)=O)c2)n1 | enzyme activity, inhibitor | 10 µM | activity vs control | 100%
COc1cc(Nc2c(C#N)cnc3cc(OCCCN4CCN(C)CC4)c(OC)cc23)c(Cl)cc1Cl | cell-free assay | 0.5 µM | remaining signal | 90.7%
Cc1cc(NC(=O)c2cccc(S(F)(F)(F)(F)F)c2)cc(-n2ccn3nc(-c4cccnc4)cc23)c1 | cell-free assay, competition with immobilised ligand | 1 µM | remaining binding | 100%
CCN1CCC2(CC1)NC(=O)c1c(c3ccc(Cl)c(Cl)c3n1C)C2C#N (racemic) | thermal stability, DSF | 10 µM | ΔTm | -0.2 °C
CCCOc1ccc(OC)c(F)c1C(=O)c1ccc(C(=O)N[C@@H]2CNC[C@H]2NC(=O)c2ccc3[nH]ncc3c2)cc1 | enzyme activity, inhibitor | 0.1 µM | remaining activity | 88%
